Compound activity from PubChem BioAssay.
Sampled rows, rich in hits. Any-hit rate of the full collection: about 6.9%.
FAK blocker: FAK (human) kinase inhibition | Q05397 | biochemical FAK kinase activity assay | inhibition, %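 (tested at 7 µM)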 | 0.84% of 97,000 active; in the data active = inhibition above about 19%;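 also: 0% = DMSO and 100% = reference compound high control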
tolC growth inh: growth inhibitors of E. coli BW25113 tolC mutant; OD615; growth inhibition, % at 10 µM (by protocol); 2.2% of 65,000 active; AID 573;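 active = growth inhibition at or above a cutoff equal to the mean over every tested compound plus 3 SD, cut at about 60% in these data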;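 also: growth measured after 20 h incubation at 37 °C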
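Doses: one dose of 10 µM final / Material: E. coli BW25113 ΔtolC::kan, tolC deletion mutant strain / Buffer or medium: LB with kanamycin 50 µg/mL / Evaluation: percent growth inhibition / Detection: optical density read at 615 nm / Incubation: 37 °C, 20 h exposure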
Candida biofilm: kills Candida albicans biofilms; inhibition, % at 6 µM; AID 834; C. albicans biofilm + clotrimazole, Alamar Blue; 0.14% of 85,000 active;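 active = inhibition above 20%; inactive = inhibition below 20%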;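 also: preformed 24 hr biofilms exposed to compound for 48 hr; 0% = biofilm without compound and 100% = blank killed by clotrimazole plus chlorhexidine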
Pyk2 oligo antag: Pyk2 (human) oligomerization antagonism | Q14289 | Q293 cells, Pyk2 FERM NanoBiT luminescence; hits give low values | z-score (the deposit names both 25 µM and 10 µM) | 0.83% of 99,000 active | AID 1347419;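 active = Z-score of -3 or lower, scaled per plate to the spread of control and sample wells; inactive = z-score above -3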;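 also: negative z-score means lost luminescence so less FERM oligomerization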
PostGolgi yeast: growth inhibition of a yeast mutant, post-Golgi transport screen; post-Golgi transport phenotypic cell assay; inhibition, % at 10 µM; 0.9% of 98,000 active; AID 739;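 also: yeast cells grown in 1536-well plates; yeast grown about 18 h at 30C before absorbance read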
PostGolgi ctrl: yeast control strain growth, post-Golgi counter-screen. 5% of 98,000 active. efflux-deficient yeast background strain, growth absorbance A615, 16 h. inhibition, % at 10 µM. AID 738
* = called active by the depositor; . = no result shown. Rule as the data show it, unless noted: active = inhibition above about 30%; inactive = the rest.

SMILES | FAK blocker | tolC growth inh | Candida biofilm | Pyk2 oligo antag | PostGolgi yeast | PostGolgi ctrl
CCc1nnc2n1N=C(c1ccc(-c3cc(Cl)ccc3Cl)o1)CS2 | 12 | 2 | 24* | -0.13 | -5 | 19
O=C(NCCN1CCOCC1)C1CCN(c2nc3ccccc3o2)CC1 | 5 | -12 | 5 | 1.2 | 12 | -2
CC(C)c1ccc2[nH]c(O)c(N=NC(=O)c3cccc(S(=O)(=O)N4CCCCC4)c3)c2c1 | . | . | . | -2.2 | . | .
CC(=O)N1CCc2cc(S(=O)(=O)NC(C(=O)NC3CCCc4ccccc43)C(C)C)ccc21 (centres undefined) | . | -24 | . | 1.1 | -4 | 1
COc1cc(C=O)c(Br)cc1OCc1ccc(C)cc1 | 9 | . | . | -0.29 | 1 | 48*
O=C(NCCCNC(=O)c1ccccn1)c1ccccn1 | . | 2 | 5 | 2 | -11 | 35*
COc1cccc(-c2cc(C(F)(F)F)nc(-n3cc(Cl)cn3)n2)c1 | 0 | . | 10 | 0.09 | 17 | 10
O=C(CNCC1CCCO1)N1CCCc2ccccc21 (centres undefined) | 1 | -13 | 6 | 0.15 | 0 | -7
COc1cccc(-c2nn(C)c3sc(C(=O)NCc4ccc(C)cc4)cc23)c1 | 0 | . | -1 | -1.5 | -8 | 25
CCn1c(C(=O)N2CCC(Cc3ccccc3)CC2)cc2sccc21 | 1 | 80* | 0 | 0.31 | -1 | 18
Cc1ccc(/C=C(/C#N)C(=O)NC(=O)Oc2ccccc2)cc1 | 0 | . | -1 | 0.02 | -1 | 4
Cc1[nH]nc(-c2ccc(O)c(C)c2O)c1Oc1ccccc1 | 1 | . | -4 | -3.4* | 2 | 38*
CC(=O)C1=C(O)C(=O)N(Cc2cccnc2)C1c1ccc(Cl)cc1Cl (centres undefined) | 0 | -10 | 4 | 0.36 | . | .
CC1=C(C(=O)OCC(C)C)C(c2ccc(F)cc2)NC(=O)N1 (centres undefined) | 2 | 23 | 8 | 0.4 | 3 | 33*
CC(C)OC(=O)NC(C)(C)COC(=O)Nc1cccc(Cl)c1 | 1 | . | 5 | -0.91 | . | .
Cc1ccccc1-c1nnc(SCc2ccc(F)cc2)o1 | -2 | 54 | 0 | -0.22 | -2 | 35*
COc1cc(-c2nn3c(-c4ccccc4)nnc3s2)cc(OC)c1OC | -3 | -8 | 4 | -0.09 | -4 | 33*
CCOc1cc(Br)ccc1S(=O)(=O)N1CC(C)OC(C)C1 (centres undefined) | 1 | . | -4 | -0.45 | 13 | 10
C/C=C/Cn1c(SCc2ccc(Cl)cc2)nc2c1c(=O)[nH]c(=O)n2C | 6 | 15 | 3 | -2.1 | 8 | 43*
Nc1cc(C(=O)c2ccccc2)ccc1N1CCOCC1 | 0 | . | 7 | -0.17 | . | .
CCN1CCN(S(=O)(=O)c2ccc3c(c2)OCCO3)CC1 | -1 | . | 0 | -0.15 | -4 | 3
CCOC(=O)c1nnn(-c2nonc2N)c1CSc1ccc(C)cc1 | 7 | 40 | 0 | -1.1 | 7 | 33*
Cn1c(CSc2nc3ccc(Br)cc3[nH]2)nc2ccccc21 | 5 | 34 | 4 | -1.5 | -4 | 26
O=c1[nH]c(NCCO)nc2c1C1(CCCCC1)Cc1ccccc1-2 | 4 | 19 | 9 | -1.4 | -2 | 31*
Cc1cccc(NC(=S)N/N=C/c2ccc([N+](=O)[O-])s2)c1 | -5 | . | . | 0.87 | 44* | 96*
SMILES | FAK blocker | tolC growth inh | Candida biofilm | Pyk2 oligo antag | PostGolgi yeast | PostGolgi ctrl
CCC(=O)N(Cc1ccco1)c1nc(-c2ccc(OC)cc2)cs1 | -3 | . | 11 | 0.76 | . | .
COC(=O)c1cc(OC)c(OC)cc1NC(=O)c1ccccc1 | . | 13 | 6 | 0.14 | 0 | 3
O=C(c1cc2cc(Cl)cc(Cl)c2oc1=O)N1CCOCC1 | 0 | -28 | . | -0.55 | . | .
COCc1nnc(NC(=O)c2ccc(S(=O)(=O)N(C)C3CCCCC3)cc2)o1 | -5 | 95* | 11 | -0.57 | -5 | 9
COc1ccccc1-c1c(C)c(C)nc(N)c1C#N | -5 | 3 | 6 | -0.42 | 1 | 5
COc1ccc(CC(=O)N2CCN(c3ccccn3)CC2)cc1OC | 0 | -6 | -4 | 2.1 | 5 | 20
COc1cc(OC)cc(-c2cc3nc4c(c(N5CCN(c6ncccn6)CC5)n3n2)CCCC4)c1 | -2 | -2 | -1 | 0.22 | 1 | 69*
CC(Oc1ccc(Cl)cc1Cl)C(=O)Nc1ccc2oc(-c3ccncc3)nc2c1 (centres undefined) | 2 | 48 | 9 | -3.2* | -2 | 9
O=C(c1ccc(F)cc1)N1C2CCC1CC(O)(c1ccccc1F)C2 (centres undefined) | 0 | -14 | 9 | -0.2 | 5 | 8
c1ccc(-c2noc(-c3ccc4ccccc4c3)n2)nc1 | . | 0 | 1 | -1 | 1 | 19
CCCOC(=O)c1ccc(NC(=O)C2CCCO2)cc1 (centres undefined) | 2 | 13 | 2 | 0.42 | 0 | 8
CC(C)OCCCN1C(=O)c2[nH]nc(-c3ccccc3O)c2C1c1cccc(Cl)c1 (centres undefined) | 2 | 52 | 8 | -3.2* | 12 | 18
COc1ccc(NC(=O)c2cc(OC)c(OC)c(OC)c2)cn1 | 1 | 11 | 2 | 0.63 | 1 | 4
CCc1cc2c(=O)c(-c3nc4ccccc4[nH]3)coc2c(CN2CCC(C)CC2)c1O | 4 | 14 | 6 | . | . | .
CCc1cc(=O)oc2c(CN3CCCC3)c(O)c(Cl)cc12 | 8 | 15 | 5 | 1.2 | 7 | -6
O=C(Nc1ccccc1Cl)c1cc(S(=O)(=O)N2CCOCC2)cs1 | -2 | . | -3 | 0.77 | 1 | 31*
Cc1cc(Cl)ccc1OCCCC(=O)Nc1cccnc1 | 3 | 27 | 6 | 0.88 | 34* | 25
COCCn1c(SCC(=O)Nc2cccc(C)c2)nnc1C(C)C | 0 | -1 | 4 | -0.49 | 0 | -1
O=C(CC(=O)c1ccccc1O)c1cccc(F)c1 | 0 | 89* | . | -0.81 | 10 | 38*
Cc1cc(Cl)ccc1NC(=O)CSc1nnc(-c2ccncc2)n1Cc1ccco1 | -5 | 6 | 2 | 1.3 | 0 | -7
COc1ccc(S(=O)(=O)N2CCCN(CC(=O)C(C)(C)C)CC2)cc1 | -3 | -11 | -2 | 0.64 | -3 | -2
Cc1cccc(OCC(=O)N/N=C/c2cn[nH]c2-c2ccc(Cl)c(Cl)c2)c1 | 5 | . | . | -0.96 | -5 | 38*
N=c1c(C(=O)NCc2ccco2)cc2c(=O)n3ccccc3nc2n1Cc1ccc(Cl)cc1 | 3 | 48 | 3 | -0.3 | 11 | 35*
COc1ccc(S(=O)(=O)Nc2ccc(C(F)(F)F)cc2)cc1OC | 1 | 31 | 7 | -3.4* | 3 | 11
O=C(COC(=O)Cc1cn2ccsc2n1)NCc1ccc2c(c1)OCO2 | -5 | -10 | 1 | 1.3 | -6 | 4
